Key:
[1] = Inhibition of Hepatitis C virus core protein dimerization by core dimerization assay; design: species or system Hepacivirus hominis
Hepatitis C virus [2] = experiment: Antiviral activity against Hepatitis C virus JFH-1 J6 infected in human HuH7.5 cells assessed as inhibition of virus propagation measured after 72 hrs; format: functional, organism-based, Hepacivirus hominis; conditions: subtype 2a JFH1 J6, Huh-7, 72 h
Procedure, shortened: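 Huh-7.5 hepatoma cells infected with HCV genotype 2a J6/JFH-1 were treated with inhibitor at 0.001–100 µM. […] An NS3/NS4A protease inhibitor served as positive control. Values are means of three experiments.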

Hepatitis C virus [3] = experiment: Antiviral activity against Hepatitis C virus JFH-1 J6 infected in human HuH7.5 cells assessed as inhibition of virus propagation measured after 72 hrs of transfer to fresh media; format: functional, organism-based, Hepacivirus hominis; conditions: subtype 2a JFH1 J6, Huh-7, 72 h
Procedure, shortened: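 Huh-7.5 hepatoma cells, HCV 2a J6/JFH-1. Virus secreted during the initial 72 hr inhibitor-treated culture (0.001–100 µM) was used to infect fresh cells, which were cultured a second 72 hr (T2). HCV propagation was then assessed, with an NS3/NS4A protease inhibitor as positive control. Values are means of three experiments.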

[4] = Cytotoxicity against human Huh7.5 cells; format: cell-based; conditions: huh-7
Procedure, shortened: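 Huh-7.5 hepatoma cells; read-out is the 50% cytotoxic concentration (CC50), reported as the mean of three experiments.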

Row | SMILES | IC50 [1] [nM] | EC50 (Hepatitis C virus [2]) [nM] | EC50 (Hepatitis C virus [3]) [nM] | CC50 [4] [µM]
1 | COC(=O)C1=C(C(=O)OC)[C@@H]2N(CCOCCN3c4ccccc4[C@]45CCC(=O)N(Cc6ccccc6)C4=NC(C(=O)OC)=C(C(=O)OC)[C@H]35)c3ccccc3[C@@]23CCC(=O)N(Cc2ccccc2)C3=N1 | 98 | 480 | 2500 | > 100
2 | COC(=O)C1=C(C(=O)OC)[C@@H]2N(CCCN3c4ccccc4[C@]45CCC(=O)N(Cc6ccccc6)C4=NC(C(=O)OC)=C(C(=O)OC)[C@H]35)c3ccccc3[C@@]23CCC(=O)N(Cc2ccccc2)C3=N1 | 2900 | 88 | 735 | > 36
3 | COC(=O)C1=C(C(=O)OC)[C@@H]2N(CCCCCN3c4ccccc4[C@]45CCC(=O)N(Cc6ccccc6)C4=NC(C(=O)OC)=C(C(=O)OC)[C@H]35)c3ccccc3[C@@]23CCC(=O)N(Cc2ccccc2)C3=N1 (mixture of isomers) | 720 | 90 | 29900 | > 36
4 | COC(=O)C1=C(C(=O)OC)[C@@H]2N(CCCCCn3cc(-c4ccc(OC)cc4C)nn3)c3ccccc3[C@@]23CCC(=O)N(Cc2ccccc2)C3=N1 (racemic) | 92 | 1400 | 1100 | > 100
5 | COC(=O)C1=C(C(=O)OC)[C@@H]2N(CCCCCn3cc(CNC(C)=O)nn3)c3ccccc3[C@@]23CCC(=O)N(Cc2ccccc2)C3=N1 (racemic) | 341 | 26200 | 56200 | 150
6 | COc1ccc2c(O[C@@H]3C[C@H]4C(=O)N[C@]5(C(=O)O)C[C@H]5/C=C\CCCCC[C@H](NC(=O)OC5CCCC5)C(=O)N4C3)cc(-c3csc(NC(C)C)n3)nc2c1 [CILUPREVIR] | – | 72 | 71 | –
